Results taken from publication PMC10443334 (Microbial Biotechnology, 2023).
Where a SMILES comes first, the peptide text is derived from it. Bridges are numbered along the chain shown (N, C = ends). [ ]: non-standard residue; d: D form. The star is where a group is joined. X1 = CC[C@H](C)CCCCC(=O)*; Dab = NCC[C@H](N)C(=O)O

Legend:
THP-1 cells [1] = test: NF-κB activation western blot; assay type: cell-based, human; conditions: TAK242 1 μM (infection) or 100 nM (LPS) for 1 h
Outline: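 THP-1 cells were differentiated with PMA (10 ng/mL, 48 h). For infection, cells got TAK242 1 μM for 1 h, then washed log-phase BL21/pEmpty or BL21/pMCR-1 at MOI 50 in serum-free medium with kanamycin and IPTG for 4 h. For LPS, cells got TAK242 100 nM for 1 h, then purified LPS (1 μg/mL) for 4 h. Cell extracts were western blotted and relative band levels quantified.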

BL21/pMCR-1 [2] = test: Microdilution MIC/MBC; assay type: cell-based, E. coli; conditions: MIC ratio BL21/pMCR-1 vs BL21/pEmpty
Outline: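 Broth microdilution MIC/MBC followed CLSI. Strains were E. coli BL21 carrying pET28a-mcr-1 or empty pET28a, grown in LB (pH 7.2–7.4) with 50 μg/mL kanamycin. MCR-1 expression was induced with 0.5 mM IPTG at 37°C with shaking at 220 rpm.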

BL21/pMCR-1 [3] = test: Time-killing kinetics; assay type: cell-based, E. coli; conditions: 16 μg/mL, 1 × 10^5 CFU/mL, IPTG, 37°C, agar plate dilution count
Outline: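 Suspensions of IPTG-induced BL21/pMCR-1 (1 × 10^5 CFU/mL) were sub-cultured into tubes with IPTG, with or without test compound at 4 × MIC, at 37°C. Viable counts were taken by agar plate dilution at fixed time intervals. Data are mean ± SD from three independent experiments.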

THP-1 cells [4] = test: LDH release and caspase 1 western blot after OMV stimulation; assay type: cell-based, human; conditions: Wed 50 μM pre-treatment for 2 h, OMVs 20 μg protein/mL
Outline: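 PMA-differentiated (10 ng/mL, 48 h) THP-1 macrophages were pre-treated with DMSO or 50 μM Wed, then exposed to OMVs (20 μg protein/mL) for 4 h at 37°C, 5% CO2. OMVs came from 8 h LB culture supernatants, filtered, concentrated on 100-kDa filters and pelleted at 150,000 g for 3 h. LDH in media was read by kit as % of 0.1% Triton X-100 lysis; lysates were western blotted with chemiluminescent quantitation.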

CCOC(=O)C1=CCCC[C@H]1S(=O)(=O)Nc1ccc(F)cc1Cl [TAK242, Resatorvid]
p-P65 and p-IκB after infection or LPS stimulation (THP-1 cells [1]): inhibited

CC[C@H](C)CCCCC(=O)N[C@@H](CCN)C(=O)N[C@H](C(=O)N[C@@H](CCN)C(=O)N[C@H]1CCNC(=O)[C@H]([C@@H](C)O)NC(=O)[C@H](CCN)NC(=O)[C@H](CCN)NC(=O)[C@H](CC(C)C)NC(=O)[C@@H](Cc2ccccc2)NC(=O)[C@H](CCN)NC1=O)[C@@H](C)O [polymyxin B, Polymyxin B sulphate] (X1-[Dab]T[Dab][Dab][Dab][dF]L[Dab][Dab]T; lactam 4-C (inferred); N-terminus assumed)
increase of MIC against BL21/pMCR-1 compared to BL21/pEmpty (BL21/pMCR-1 [2]): 8 fold | time to eradicate all bacteria (time-kill kinetics) (BL21/pMCR-1 [3]): 4 h

COc1cc(O)c2c(c1)oc(=O)c1c3cc(O)c(O)cc3oc21 [Wed, wedelolactone]
macrophage cell death and caspase-1 processing after OMV stimulation (THP-1 cells [4]): markedly reduced
